High-throughput results deposited in PubChem BioAssay by several laboratories.
JMJD2C inh: blocks human GASC-1 demethylase activity | Q9H3R0 | GST-JMJD2C(1-420) H3K9me3 demethylation, DELFIA europium | inhibition, % at 2.35 µM | actives 0.069% (n = 330,000) | AID 2099;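 active means more than half of a compound's replicate wells show inhibition beyond 50%, single wells judged on their own value; inconclusive means some, but no more than half, of replicates pass 50% inhibition; inactive means no replicate passes 50% inhibition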;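 further: signal counts dimethyl H3K9 product captured on neutravidin plate; 0% = median of DMSO wells and 100% = 0.3 times that DMSO median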
Arrestin-AP2 inh: human beta-arrestin and AP2 interaction inhibition | inhibition, % at 10 µM | FITC-arrestin peptide / GST-AP2 beads, flow cytometry; AP2 beta2 appendage carries R879A mutation | AID 504490 | actives 0.31% (n = 340,000);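 active means inhibition above a set limit, near 3 SD of compounds lacking own fluorescence, cut at about 54% in these data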;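 further: plate controls were DMSO wells for no effect and 5 µM unlabelled arrestin peptide for full effect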
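Measured by: flow cytometry, FL1 (488/535 nm); Material: AP2 appendage R879A on GSH beads; Evaluation: percent response; Timing: pre-incubation 12 min, peptide binding 1 h, room temperature; Also added: 50 nM FITC-arrestin peptide; Medium: PBS with 0.05% Tween 20 and 0.1% BSA.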
T cell modulator: T cell immune modulation candidate. AID 2052. 2C CD8+ T cell-vesicle binding, flow cytometry; hits give low values. response (vesicle binding), % at 7 µM. actives 0.068% (n = 330,000);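 active means response, share of CD8 T cells binding vesicles, and their 90th percentile fluorescence all below set limits, cut at about 80% in these data, passing the limit was not always enough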;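 further: values below 100% mean blocked vesicle binding to the CD8+ T cells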
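Material: murine 2C transgenic CD8+ T lymphocytes / Also added: QL9-peptide-loaded Drosophila micro-vesicles bearing Ld, ICAM-1 and B7-1 / Schedule: binding step 1.5 h, 37 °C, antibody labelling 20 min, ice / Signal: flow cytometry, PE anti-B7-1 (FL2) versus Alexa647 anti-CD8 (FL8), PFA-fixed / Evaluation: percent CD8+ FL2 mean versus row control / Benchmarks: naked versus QL9-loaded vesicles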
HDAC3 inh: inhibitors of human histone deacetylase 3. O15379. recombinant HDAC3, fluorogenic peptide/trypsin coupled, fluorescence. inhibition, % at 8.3 µM. actives 0.15% (n = 320,000). AID 2718; in the data active means inhibition above about 26%, passing the limit was not always enough; inconclusive means no clear call, values can overlap the other calls
LANA-H2A inh: blocks KSHV LANA binding to histone H2A/H2B | Q9QR71 | cell-free LANA-H2A/H2B peptide, fluorescence polarization | inhibition, % (test concentration not listed) | actives 0.6% (n = 320,000) | AID 2629; in the data active means inhibition mostly above about 10%, no sharp cut-off; inactive means mostly below about 6.7%
DSG3 Ab inh: inhibitors of pemphigus antibody binding to human desmoglein-3 | P32926 | DSG3-coupled beads, scFv-anti-DSG3-GFP binding, flow cytometry; hits give low values | binding (percent of control), % at 10 µM | actives 0.48% (n = 310,000) | AID 588358;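 active means binding more than 3 SD below its plate's average and above zero; inconclusive means below that plate limit but binding exactly zero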;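 further: hits lower antibody fragment binding to DSG3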
Target sequence (P32926 whole entry, looked up, the tested form may be a part): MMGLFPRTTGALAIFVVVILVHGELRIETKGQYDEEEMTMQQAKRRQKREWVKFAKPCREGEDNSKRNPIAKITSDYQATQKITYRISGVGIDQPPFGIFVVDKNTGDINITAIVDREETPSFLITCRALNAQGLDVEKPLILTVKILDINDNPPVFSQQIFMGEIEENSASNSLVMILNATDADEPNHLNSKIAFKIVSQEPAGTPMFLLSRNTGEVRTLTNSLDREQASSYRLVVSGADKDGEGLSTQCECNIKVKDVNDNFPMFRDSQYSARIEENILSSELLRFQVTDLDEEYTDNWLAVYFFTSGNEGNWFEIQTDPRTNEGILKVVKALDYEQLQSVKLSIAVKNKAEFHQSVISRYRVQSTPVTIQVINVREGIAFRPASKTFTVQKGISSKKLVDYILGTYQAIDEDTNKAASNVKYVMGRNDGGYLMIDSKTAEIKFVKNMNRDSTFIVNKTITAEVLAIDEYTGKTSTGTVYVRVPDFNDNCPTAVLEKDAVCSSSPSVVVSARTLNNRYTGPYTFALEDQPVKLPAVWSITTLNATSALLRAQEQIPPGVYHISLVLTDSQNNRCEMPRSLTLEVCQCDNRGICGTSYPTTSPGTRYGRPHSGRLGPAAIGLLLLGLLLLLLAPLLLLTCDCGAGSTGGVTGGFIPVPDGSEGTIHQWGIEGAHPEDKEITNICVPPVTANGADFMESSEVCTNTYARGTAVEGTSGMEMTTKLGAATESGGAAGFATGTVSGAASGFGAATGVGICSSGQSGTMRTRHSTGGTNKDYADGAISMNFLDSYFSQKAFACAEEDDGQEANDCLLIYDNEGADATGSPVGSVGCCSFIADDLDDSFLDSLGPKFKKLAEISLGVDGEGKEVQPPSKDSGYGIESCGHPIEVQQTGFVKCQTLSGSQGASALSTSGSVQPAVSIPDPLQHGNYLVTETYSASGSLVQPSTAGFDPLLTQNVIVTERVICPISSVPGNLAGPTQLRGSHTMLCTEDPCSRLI
The depositor's hits bear a star; i = inactive; u = inconclusive; x = no result shown; + = active, no number. Sampled rows, rich in hits. Any-hit rate of the full collection: about 1.6%.

SMILES | JMJD2C inh | Arrestin-AP2 inh | T cell modulator | HDAC3 inh | LANA-H2A inh | DSG3 Ab inh
COc1ccc(NC(=O)Nc2ccccc2SC)c(OC)c1 | -8 | -4 | 332 | -1 | 4 | -6.3*
COc1ccc(NC(=S)NNC(=S)Nc2cccc(C(F)(F)F)c2)cc1 | -7 | 16 | 972 | 28* | -1 | 98
O=C(Oc1ccc(=O)n(-c2ccccc2)n1)c1ccccc1 | -1 | 6 | 201 | 81* | -2 | x
COC(=O)c1ccc(CNC(=O)COC(=O)c2cc(Cl)ccc2O)cc1 | 5 | 1 | 418 | -10 | -1 | x
COc1cccc(CNC(=O)C2CSC3(C)CCC(=O)N23)c1 (stereo not drawn) | 9 | -3 | 206 | -2 | 5 | 139
N#Cc1ccccc1/C=N/Nc1nc(-c2ccccc2)c2cc(Cl)ccc2n1 | 17 | 3 | 418 | 0 | 55* | 68
COc1cccc(/C=C/C(=O)Nc2ccccc2N2CCOCC2)c1 | -42 | -19 | 236 | 2 | -2 | 118
NNc1ccc(Cl)c(C(=O)O)c1 | -4 | 20 | 234 | -3 | 63* | 98
CC1CCN(S(=O)(=O)c2cccc(C(=O)N3CCN(c4ccc(F)cc4)CC3)c2)CC1 | 1 | 6 | 546 | 1 | 2 | 100
NC(=S)N/N=C/c1cn(CCC(=O)O)nc1-c1cccc(Br)c1 | 9 | 2 | 432 | x | 1 | 95
O=C(Nc1ccccc1N1CCCC1)c1ccc(Br)o1 | 4 | 29 | 497 | -8 | -2 | 90
CC(=O)c1c(C)[nH]c(C(=O)CN2CCN(S(=O)(=O)c3ccccc3[N+](=O)[O-])CC2)c1C | x | 21 | 209 | x | x | 97
CCOc1ccc(-c2c(C(=O)N/N=C/c3ccc(O)cc3)nnn2-c2nonc2N)cc1 | -18 | 33 | 691 | x | -1 | 98
CCc1nnc(NC(=O)CN2C(=O)N(C)C3(CCCCC3)C2=O)s1 | 2 | 2 | 354 | -2 | 5 | 110
CCOC(=O)/C(=N\O)C1=NC(C)(C)Cc2ccccc21 | 7 | -4 | 423 | 0 | -3 | 85
CCCCc1nnc(NC(=O)C(C)Sc2nc(C)cc(=O)[nH]2)s1 (stereo not drawn) | -4 | -1 | 118 | -3 | 12* | 92
CCc1ccc(C(C)NC(=O)c2ccncc2)cc1 (stereo not drawn) | -1 | -11 | 218 | 0 | 23* | 109
CCNc1nc(NCC)nc(N/N=C/c2ccc(N(C)C)cc2)n1 | 6 | 7 | 203 | -4 | 65* | 103
COc1ccc(NC(=O)c2oc3ccccc3c2NC(=O)COc2ccccc2OC)c(OC)c1 | 0 | -5 | 259 | 0 | -10 | 98
O=C(CSc1cccc[n+]1[O-])Nc1ccccc1Oc1ccccc1 | 17 | -16 | 138 | 3 | + | x
CCCCc1cc(=O)oc2cc(OCC(=O)NCCN3CCOCC3)ccc12 | u | 3 | 350 | 5 | 15* | 94
CC(=O)C[C@@H](O)CC(=O)[C@@H]1OC(=O)[C@H](C)C/C=C\Cc2ccccc21 | x | 13 | 253 | -3 | 6 | 102
CC1(C)CC=CC(COC(=O)c2ccccc2C(=O)O)C1 (stereo not drawn) | x | -12 | x | x | x | 104
O=C(COc1ccc2ccccc2c1)Nc1ccc(Cc2ccncc2)cc1 | -1 | 13 | 205 | 4 | 1 | 37*
Cc1[nH]c2ccccc2c1C1=CC(=O)C=CC1=O | x | 14 | x | x | x | 65*
SMILES | JMJD2C inh | Arrestin-AP2 inh | T cell modulator | HDAC3 inh | LANA-H2A inh | DSG3 Ab inh
Cc1ccc(CCNC(=O)C2CCN(S(=O)(=O)c3ccc4c(c3)CCC(=O)N4)CC2)cc1 | 1 | 9 | 452 | 2 | 0 | 77*
O=C(O)c1cc2nc(-c3ccccc3)cc(C(F)(F)F)n2n1 | 3 | 7 | 369 | 1 | 5 | 100
Cc1ccc(-c2cc(C(=O)NCc3ccc4c(c3)OCO4)[nH]n2)c(O)c1C | -5 | -15 | 530 | 6 | -1 | 102
O=C(/C=C/c1cc[n+](CC(=O)c2ccc3cccc4c3c2CC4)cc1)c1ccc2cccc3c2c1CC3 | 4 | 7 | 149 | 22 | 2 | 63*
COc1ccccc1C(=O)NNC(=O)c1cccc(Cl)c1 | 8 | 1 | 158 | -1 | -3 | 95
O=c1c2nnn(-c3ccccc3)c2ncn1C/C=C/c1ccccc1 | 15 | 8 | i | -5 | -2 | 70*
Cc1ccc(S(=O)(=O)N2CCCCC2)cc1C(=O)N1C(C)CCCC1C (stereo not drawn) | -5 | 4 | 740 | -1 | 1 | x
C=CCC[C@H](Cc1ccc(F)cc1)C(=O)OC[C@H](Cc1c[nH]c2ccccc12)NC(=O)[C@@H](CC=C)CC(=O)NCCO | -1 | -9 | 276 | 31* | -3 | 103
CCOC(=O)C1(CCOc2ccccc2)CCN(Cc2cnc(C)s2)CC1 | 0 | 3 | 450 | x | 3 | 99
Cc1ccc(S(=O)(=O)NCCn2cnc([N+](=O)[O-])n2)cc1 | -3 | 36 | 256 | 1 | -2 | 97
CCOC(=O)C1(Cc2ccccc2)CCN(Cc2cnc(N3CCOCC3)s2)CC1 | -23 | 7 | 278 | 1 | 53* | 97
CC1CN(Cc2c(O)ccc3c(=O)c(-c4ccccc4)coc23)CC(C)O1 (stereo not drawn) | -3 | 5 | 276 | -28 | -2 | 112
O=C(NC1CC2CCC1C2)C1COc2ccccc2O1 (stereo not drawn) | 68* | -3 | 77 | u | 1 | 91
CC(=O)C(Cc1ccccc1)NC(=O)COC(=O)c1cc(S(=O)(=O)N2CCOCC2)ccc1F (stereo not drawn) | x | x | x | x | x | 97
CCC1(c2ccccc2)SCC(c2ccccc2)=NC1=O (stereo not drawn) | x | -2 | x | x | x | 99
COCCCn1c(C)csc1=Nc1cccnc1 | 18 | -5 | 294 | 2 | 9 | 101
CCOCCn1c(C)c(C(=O)OCC)c2cc(O)c3ccccc3c21 | 3 | -7 | 0 | 12 | -1 | 90
COc1ccc(NC(=O)CN(C)CC(=O)N2CC(=O)Nc3ccccc32)cc1 | -2 | -5 | 229 | 1 | -3 | 97
COC(=O)C(CCCN1C(=O)c2ccccc2C1=O)(NC(C)=O)c1nn[nH]n1 (stereo not drawn) | 1 | -7 | 408 | 4 | 19* | 97
CN(C)S(=O)(=O)c1ccc(N2CCCC2)c(C(=O)OCC(=O)N2CCN(c3ccccc3)CC2)c1 | -13 | 2 | 399 | -8 | 2 | 103
